pKi: −log10 of the molar value. The source made the active and inactive calls. The rule behind the calls is not given here.
Experiments:
[1] = biological target: T1, Delta-type opioid receptor (Homo sapiens, UniProt P41143); experiment: Antagonist activity at human opioid delta receptor expressed in HEK293 cells assessed as inhibition of DPDPE-induced [35S]GTP-gamma-S binding after 4 hrs by scintillation counting; format: functional, cell-based
[2] = test system: CHO; experiment: Selectivity ratio of Kb for human opioid mu receptor expressed in CHO cells to Kb for human opioid kappa receptor expressed in CHO cells; format: cell-based
Method in brief: (§1)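 Kb ratios from antagonist [35S]GTP-γ-S SPA on CHO (κ, μ) or HEK293 (δ) membranes. Agonists at about 80% maximal: U69,593 300 nM (κ), DAMGO 1 μM (μ), DPDPE 30 nM (δ). 11-point curves, top 1 or 10 μM. Nonspecific binding: NorBNI, naltrexone or naltriben, each 10 μM. Kb = IC50/(1+D/EC50); geometric means with SEM.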

[3] = biological target: T2, Kappa-type opioid receptor (Homo sapiens, UniProt P41145); experiment: Displacement of [3H]diprenorphine from human opioid kappa receptor expressed in CHO cells after 120 mins by scintillation counting; format: cell-based
Method in brief: (§2)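 11-point curves, 0.01 nM–1 μM final. 120 min at 22 °C, then filtration and scintillation counting. Nonspecific binding set by 10 μM naltrexone. Four-parameter IC50; Ki by Cheng–Prusoff.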

[4] = biological target: T3, Mu-type opioid receptor (Homo sapiens, UniProt P35372); experiment: Displacement of [3H]diprenorphine from human opioid mu receptor expressed in CHO cells after 120 mins by scintillation counting; format: cell-based; method in brief: as §2
[5] = biological target: T1, Delta-type opioid receptor; experiment: Displacement of [3H]diprenorphine from human opioid delta receptor expressed in HEK293 cells after 120 mins by scintillation counting; format: cell-based; method in brief: as §2
[6] = biological target: T2, Kappa-type opioid receptor; experiment: Antagonist activity at human opioid kappa receptor expressed in CHO cells assessed as inhibition of U69593-induced [35S]GTP-gamma-S binding after 4 hrs by scintillation counting; format: functional, cell-based
[7] = biological target: T3, Mu-type opioid receptor; experiment: Antagonist activity at human opioid mu receptor expressed in CHO cells assessed as inhibition of DAMGO-induced [35S]GTP-gamma-S binding after 4 hrs by scintillation counting; format: functional, cell-based
[8] = test system: HEK293; experiment: Selectivity ratio of Kb for human opioid delta receptor expressed in HEK293 cells to Kb for human opioid kappa receptor expressed in CHO cells; format: cell-based; method in brief: as §1
[9] = biological target: T2, Kappa-type opioid receptor; experiment: Agonist activity at human opioid kappa receptor expressed in CHO cells assessed as stimulation of [35S]-GTPgammaS binding at 10 uM; format: functional, cell-based
Method in brief: (§3)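 Agonist mode: membranes from CHO (κ, μ) or HEK293 (δ) cells expressing cloned human receptors, no agonist added, tested at up to 10 μM. [35S]GTP-γ-S (0.5 nM final) binding in HEPES pH 7.4, MgCl2, NaCl, EDTA, DTT, 200 μM GDP. Read by WGA SPA beads after 2 h (δ) or 4 h (κ, μ) at room temperature, then 4 °C overnight.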

[10] = biological target: T3, Mu-type opioid receptor; experiment: Agonist activity at human opioid mu receptor expressed in CHO cells assessed as stimulation of [35S]-GTPgammaS binding at 10 uM; format: functional, cell-based; method in brief: as §3
[11] = biological target: T1, Delta-type opioid receptor; experiment: Agonist activity at human opioid delta receptor expressed in HEK293 cells assessed as stimulation of [35S]-GTPgammaS binding at 10 uM; format: functional, cell-based; method in brief: as §3
[12] = test system: CHO; experiment: Selectivity ratio of Ki for human opioid mu receptor expressed in CHO cells to Ki for human opioid kappa receptor expressed in CHO cells; format: cell-based
[13] = test system: HEK293; experiment: Selectivity ratio of Ki for human opioid delta receptor expressed in HEK293 cells to Ki for human opioid kappa receptor expressed in CHO cells; format: cell-based
[14] = test system: Rattus norvegicus; experiment: Antinociceptive activity in po dosed rat assessed as reversal of agonist […]-induced pain by formalin test; format: functional
[15] = test system: Rattus norvegicus; experiment: Reversal of […] in po dosed rat; format: functional
[16] = test system: Nucleic Acid; experiment: Ratio of drug uptake in striatum to cerebellum in rat at 3 ug/kg, iv measured after 40 mins by LC/MS/MS analysis; format: ADME, organism-based; details: in vivo, 0.003 mg/kg
Method in brief: (§4)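 Groups of four rats were given iv tracer and killed 20 or 40 min after dosing. Striatum (total binding) and cerebellum (nonspecific, null region) were extracted in acetonitrile/0.1% formic acid and quantified by LC/MS/MS. Binding potential was calculated as (striatum/cerebellum concentration) − 1.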

[17] = test system: Rattus norvegicus; experiment: In vivo receptor occupancy of opioid kappa in iv dosed rat striatum after 40 mins by 3-Chloro-4-[4-[ [ (2S)-2-(3-pyridyl)pyrrolidin-1-yl]methyl]phenoxy]- benzamide displacement assay; format: functional
[18] = test system: Striatum; experiment: Drug uptake in rat striatum at 1 ug/kg, iv measured after 40 mins by LC/MS-MS analysis; format: ADME, organism-based; details: in vivo, 0.001 mg/kg
Method in brief: (§5)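 Groups of four rats received a single iv tracer dose and were killed 20 or 40 min later. Striatum was weighed, homogenized in 4 volumes acetonitrile/0.1% formic acid and centrifuged. The supernatant was diluted and analysed by LC/MS/MS against standards spiked into naive rat brain. %SUV = tissue amount/injected dose × 100.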

[19] = test system: Striatum; experiment: Drug uptake in rat striatum at 3 ug/kg, iv measured after 40 mins by LC/MS-MS analysis; format: ADME, organism-based; details: in vivo, 0.003 mg/kg; method in brief: as §5
[20] = test system: Striatum; experiment: Drug uptake in rat striatum at 1.5 ug/kg, iv measured after 40 mins by LC/MS-MS analysis; format: ADME, organism-based; details: in vivo, 0.0015 mg/kg
Method in brief: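 Groups of four rats received a single iv tracer dose and were killed 20 or 40 min later. Striatum was weighed, sonicated in 4 volumes of acetonitrile with 0.1% formic acid, and centrifuged. The supernatant was diluted with water and analysed by C18 LC/MS/MS (precursor-to-product ion transition) against standards spiked into naive rat brain. %SUV = (tissue amount / injected dose) × 100.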

[21] = test system: Nucleic Acid; experiment: Ratio of drug uptake in striatum to cerebellum in rat at 1.5 ug/kg, iv measured after 40 mins by LC/MS/MS analysis; format: ADME, organism-based; details: in vivo, 0.0015 mg/kg
Method in brief: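 Rats (groups of four) given a single iv tracer dose, killed 20 or 40 min later. Striatum and cerebellum weighed, homogenised by ultrasonic probe in four volumes acetonitrile with 0.1% formic acid, centrifuged, supernatant diluted with water. Read-out is LC/MS/MS on C18 column monitoring precursor-to-product transitions, quantified against standards spiked into untreated rat brain. Binding potential = (striatum/cerebellum) − 1.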

[22] = test system: Striatum; experiment: Drug uptake in rat striatum at 30 ug/kg, iv measured after 40 mins by LC/MS-MS analysis; format: ADME, organism-based; details: in vivo, 0.03 mg/kg; method in brief: as §5
[23] = test system: Nucleic Acid; experiment: Ratio of drug uptake in striatum to cerebellum in rat at 30 ug/kg, iv measured after 40 mins by LC/MS/MS analysis; format: ADME, organism-based; details: in vivo, 0.03 mg/kg; method in brief: as §4

T3 sequence (P35372 whole entry): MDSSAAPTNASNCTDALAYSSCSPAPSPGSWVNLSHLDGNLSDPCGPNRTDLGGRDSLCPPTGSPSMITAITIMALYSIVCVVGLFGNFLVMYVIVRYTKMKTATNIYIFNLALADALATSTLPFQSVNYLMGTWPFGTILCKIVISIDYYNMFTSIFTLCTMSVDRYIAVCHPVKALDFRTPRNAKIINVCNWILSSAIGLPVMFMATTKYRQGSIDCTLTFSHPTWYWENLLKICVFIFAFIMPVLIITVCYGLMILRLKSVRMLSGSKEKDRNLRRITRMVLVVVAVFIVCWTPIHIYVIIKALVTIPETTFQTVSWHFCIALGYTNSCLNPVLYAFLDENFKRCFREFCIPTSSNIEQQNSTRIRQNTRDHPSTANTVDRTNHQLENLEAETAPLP
T2 sequence (P41145 whole entry): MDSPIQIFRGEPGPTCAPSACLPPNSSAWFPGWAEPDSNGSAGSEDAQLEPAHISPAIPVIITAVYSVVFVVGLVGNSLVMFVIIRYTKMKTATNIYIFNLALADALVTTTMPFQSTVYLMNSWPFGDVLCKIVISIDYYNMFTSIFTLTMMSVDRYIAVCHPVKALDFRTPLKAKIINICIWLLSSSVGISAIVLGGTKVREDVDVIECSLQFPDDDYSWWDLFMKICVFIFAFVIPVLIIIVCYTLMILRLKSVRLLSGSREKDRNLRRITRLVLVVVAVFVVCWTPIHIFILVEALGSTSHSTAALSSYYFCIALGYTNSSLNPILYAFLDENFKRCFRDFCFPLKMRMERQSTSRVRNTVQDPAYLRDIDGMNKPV
T1 sequence (P41143 whole entry): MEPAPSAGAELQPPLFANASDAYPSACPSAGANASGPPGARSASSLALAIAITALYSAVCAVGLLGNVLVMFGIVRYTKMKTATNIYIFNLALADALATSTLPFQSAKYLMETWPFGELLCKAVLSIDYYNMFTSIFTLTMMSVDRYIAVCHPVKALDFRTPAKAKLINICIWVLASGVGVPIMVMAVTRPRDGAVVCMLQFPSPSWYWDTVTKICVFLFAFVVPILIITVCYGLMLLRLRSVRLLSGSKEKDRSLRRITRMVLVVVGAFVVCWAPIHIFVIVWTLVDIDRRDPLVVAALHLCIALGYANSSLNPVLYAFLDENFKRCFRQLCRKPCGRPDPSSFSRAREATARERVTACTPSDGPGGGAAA

Row | SMILES | Kb [1] | Ratio [2] | pKi [3] | pKi [4] | pKi [5] | Kb [6] | Kb [7] | Ratio [8] | Activity [9] | Activity [10] | Activity [11] | Ratio Ki [12] | Ratio Ki [13] | also measured
1 | CC1(C)CN(Cc2ccc(Oc3ccc(C(N)=O)cn3)cc2)[C@H]1c1ccccc1 | > 1 µM | 3 | 7.57 | 6.97 | < 6.30 | 0.0152 µM | 0.0438 µM | > 65 | inactive | inactive | inactive | – | – | –
2 | CC1(C)CN(Cc2ccc(Oc3ccc(C(N)=O)cn3)cc2)C1c1ccccc1 (racemic) | – | – | 8.85 | 7.28 | < 6.30 | – | – | – | inactive | inactive | inactive | – | – | –
3 | NC(=O)c1ccc(Oc2ccc(CN3CCC[C@H]3c3cccc(F)c3)cc2)c(F)c1 | 0.293 µM | 14 | 9.25 | 7.45 | 6.68 | 0.00157 µM | 0.0213 µM | 187 | inactive | inactive | inactive | 63 | 373 | ED50 [14]: 0.24 mg/kg; ED50 [15]: 30 mg/kg; Ratio [16]: 0.2; ED50 [17]: 0.06 mg/kg
4 | CC1(C)CN(Cc2ccc(Oc3ccc(C(N)=O)cn3)cc2)[C@@H]1c1ccccc1 | 0.338 µM | 15 | 8.98 | 7.37 | < 6.30 | 0.00246 µM | 0.0366 µM | 137 | inactive | inactive | inactive | – | – | SUV [18]: 270%
5 | NC(=O)c1ccc(Oc2ccc(CN3CCC[C@@H]3c3cccnc3)cc2)c(Cl)c1 | – | – | 7.35 | < 6.30 | < 6.30 | – | – | – | inactive | inactive | inactive | > 11 | > 11 | –
6 | CC(C)[C@@H](CN1CC[C@@](C)(c2cccc(O)c2)[C@@H](C)C1)NC(=O)[C@H]1Cc2ccc(O)cc2CN1C | 0.619 µM | 69 | 9.82 | 7.51 | < 6.30 | 0.000162 µM | 0.0112 µM | 3820 | inactive | inactive | inactive | 201 | > 3200 | SUV [19]: 23%
7 | CC(C)[C@@H](CN1CC[C@@](C)(c2cccc(O)c2)[C@@H](C)C1)NC(=O)[C@H]1Cc2ccc(O)cc2CN1 | – | – | – | – | – | – | – | – | inactive | inactive | inactive | – | – | –
8 | COC(=O)N1CCN(C(=O)Cc2ccc(Cl)c(Cl)c2)[C@H](CN2CCCC2)C1 | – | – | 9.30 | 7.46 | 6.37 | – | – | – | inactive | inactive | inactive | 69 | 841 | SUV [20]: 50%; Ratio [21]: 1.5
9 | Oc1ccc2c3c1O[C@H]1c4[nH]c5c(c4C[C@@]4(O)[C@@H](C2)N(CC2CC2)CC[C@]314)C[C@@]1(O)[C@H]2Cc3ccc(O)c4c3[C@@]1(CCN2CC1CC1)[C@H]5O4 | – | – | – | – | – | – | – | – | inactive | inactive | inactive | – | – | –
10 | NC(=O)c1ccc(Oc2ccc(CN3CCCC3c3cccnc3)cc2)c(Cl)c1 (racemic) | – | – | 9.21 | 7.50 | 6.60 | – | – | – | inactive | inactive | inactive | 51 | 404 | –
11 | NC(=O)c1ccc(Oc2ccc(CN3CCCC3c3cccnc3)cc2)nc1 (racemic) | 0.407 µM | 19 | 8.83 | 7.40 | < 6.30 | 0.00589 µM | 0.11 µM | 69 | inactive | inactive | inactive | 27 | > 330 | SUV [22]: 13%; Ratio [23]: 2.2
12 | Cc1cc(C)cc([C@@H]2CCCN2Cc2ccc(Oc3ccc(C(N)=O)cc3F)cc2)c1 [ATICAPRANT] | 0.11 µM | 21 | 9.02 | 7.64 | – | 0.000813 µM | 0.0174 µM | 135 | inactive | inactive | inactive | 24 | 175 | –
13 | Cc1cc(C)cc([C@H]2CCCN2Cc2ccc(Oc3ccc(C(N)=O)cc3F)cc2)c1 | 0.22 µM | 2 | 7.85 | 7.00 | 6.78 | 0.0448 µM | 0.0696 µM | 5 | inactive | inactive | inactive | 7 | 12 | –
14 | NC(=O)c1ccc(Oc2ccc(CN3CCCC3c3cccc(F)c3)cc2)c(F)c1 (racemic) | 0.525 µM | 18 | 9.21 | 7.39 | 6.73 | 0.00352 µM | 0.0635 µM | 149 | inactive | inactive | inactive | 67 | 303 | –
15 | NC(=O)c1ccc(Oc2ccc(CN3CCCC3c3ccccc3)cc2)nc1 (racemic) | 0.635 µM | 9 | 8.04 | 6.63 | < 6.30 | 0.017 µM | 0.15 µM | 37 | inactive | inactive | inactive | 25 | > 50 | –
16 | NC(=O)c1ccc(Oc2ccc(CN3CCC[C@@H]3c3cccc(F)c3)cc2)c(F)c1 | > 1 µM | > 5 | 7.27 | < 6.30 | < 6.30 | 0.0887 µM | > 0.5 µM | > 5 | inactive | inactive | inactive | > 9 | > 9 | –
17 | NC(=O)c1ccc(Oc2ccc(CNCc3ccccc3)cc2)nc1 | 0.0603 µM | 1 | 8.75 | 8.61 | 7.56 | 0.00433 µM | 0.0038 µM | 14 | inactive | inactive | inactive | 1 | 16 | –

Reference: ChEMBL document CHEMBL1921714, “Discovery of aminobenzyloxyarylamides as κ opioid receptor selective antagonists: application to preclinical development of a κ opioid receptor antagonist receptor occupancy tracer” (J Med Chem, 2011)
